Assay results taken from ChEMBL document CHEMBL3085696, “Aurora isoform selectivity: design and synthesis of imidazo[4,5-b]pyridine derivatives as highly selective inhibitors of Aurora-A kinase in cells” (J Med Chem, 2013).
The source made the active and inactive calls. The rule behind the calls is not given here.

Tests used:
Aurora kinase B [1] = target: T1, Aurora kinase B (Homo sapiens, UniProt Q96GD4); assay: Inhibition of full-length aurora-B (unknown origin) using 5FAMLRRASLG-CONH2 as substrate after 60 mins
Method in brief: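 Full-length Aurora-B/INCENP complex (1 nM) incubated with 1.5 μM 5FAM-LRRASLG-CONH2 peptide and 15 μM ATP in Tris pH 7.4 buffer with NaCl, MgCl2, DTT, Tween 20. Runs 60 min at room temperature, then EDTA stop. Microfluidic mobility-shift readout of percent conversion. Duplicate 8-point curves, 0.25 pM–200 μM final. IC50 by four-parameter logistic fit.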

Aurora kinase A [2] = target: T2, Aurora kinase A (Homo sapiens, UniProt O14965); assay: Inhibition of N-terminal HIS-tagged aurora-A (unknown origin) using 5FAM-LRRASLG-CONH2 as substrate after 60 mins
T2 sequence (O14965 whole entry): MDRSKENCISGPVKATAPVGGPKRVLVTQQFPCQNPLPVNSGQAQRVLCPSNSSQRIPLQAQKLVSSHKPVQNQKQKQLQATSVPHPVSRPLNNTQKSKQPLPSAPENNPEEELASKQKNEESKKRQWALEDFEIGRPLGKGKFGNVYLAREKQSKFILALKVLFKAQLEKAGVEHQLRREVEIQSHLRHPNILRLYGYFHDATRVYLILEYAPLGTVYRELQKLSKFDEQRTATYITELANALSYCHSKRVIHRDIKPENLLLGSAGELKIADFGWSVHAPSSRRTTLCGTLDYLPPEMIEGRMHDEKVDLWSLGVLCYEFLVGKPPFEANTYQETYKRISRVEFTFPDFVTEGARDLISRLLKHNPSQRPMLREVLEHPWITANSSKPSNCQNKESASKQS
Method in brief: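 Aurora-A (5 nM N-terminal His-tagged) incubated with 1.5 μM 5FAM-LRRASLG-CONH2 peptide and 20 μM ATP in 50 mM Tris pH 7.4, 200 mM NaCl, 5 mM MgCl2, 2 mM DTT, 0.1% Tween 20. Runs 60 min at room temperature; EDTA stop. Microfluidic separation of product from substrate. Duplicate 8-point curves, 0.25 pM–200 μM final, 1–2% DMSO. IC50 from four-parameter logistic fit.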

Aurora kinase A [3] = target: T2, Aurora kinase A; assay: Inhibition of autophosphorylation of N-terminal Myc tagged aurora-A at T288 in human HeLa cells after 2 hrs; assay type: cell-based
Method in brief: (§1)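 Cells transfected with Myc-tagged Aurora-A (wild type or T217E, L215R, R220K mutants) and treated with inhibitor concentrations for 2 h. Lysed in LDS buffer; SDS-type PAGE and western blot. Blots probed for P-T288 (Aurora-A autophosphorylation) and phospho-histone H3 S10 (Aurora-B substrate). Blots quantified; IC50 derived; ratio taken as H3 IC50 over T288 IC50.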

Aurora kinase B [4] = target: T1, Aurora kinase B; assay: Inhibition of N-terminal Myc tagged aurora-B-mediated histone H3 phosphorylation at S10 in human HeLa cells after 2 hrs; assay type: cell-based; method in brief: as §1
[5] = target: Vascular endothelial growth factor receptor 1 (Homo sapiens) (UniProt P17948); assay: Inhibition of VEGFR1 (unknown origin) at 1 uM
Method in brief: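 110-kinase panel profiling, compounds tested at 1 μM, read as percent inhibition.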

[6] = target: T3, Aurora kinase A (Homo sapiens) (UniProt O14965); conditions: HCT-116, 1.5 uM
T3 sequence (whole entry): T2 sequence (O14965 whole entry)

Aurora kinase B [7] = target: T1, Aurora kinase B; conditions: HCT-116, 25 to 50 uM
HeLa = assay: Selectivity ratio of IC50 for aurora-B-mediated histone H3 phosphorylation at S10 in human HeLa cells to IC50 for autophosphorylation of N-terminal Myc tagged aurora-A at T288 in human HeLa cells; assay type: cell-based; method in brief: as §1
[8] = Metabolic stability in human liver microsomes at 10 uM after 30 mins; assay type: ADME; conditions: read-out: Stability
Method in brief: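 Mixed-gender pooled human liver microsomes (1 mg/mL) incubated with compound at 10 μM plus NADPH 1 mM, UDPGA 2.5 mM and MgCl2 3 mM in 10 mM PBS at 37 °C, for 0 and 30 min. Cofactor-free controls included. Percent remaining measured by LC/MS.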

Aurora kinase A [9] = target: Aurora kinase A (Homo sapiens, UniProt O14965, R220K); assay: Inhibition of autophosphorylation of aurora-A R220K mutant at T288 in human HCT116 cells after 2 hrs; assay type: cell-based, HCT-116
Method in brief: (§2)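 Cells transfected with N-terminal Myc-tagged Aurora-A (wild type or T217E, L215R or R220K mutant, made by Quikchange mutagenesis), then exposed to a range of inhibitor concentrations for 2 h. Lysed in LDS sample buffer, sonicated, boiled, run on LDS-PAGE and blotted to nitrocellulose. Probed with anti-P-T288 (Aurora-A autophosphorylation) and anti-P-histone H3 S10 (Aurora-B substrate) antibodies. Blots quantified and IC50 fitted.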

Aurora kinase A [10] = target: T2, Aurora kinase A; assay: Inhibition of autophosphorylation of N-terminal Myc tagged wild type aurora-A at T288 in human HCT116 cells after 2 hrs; assay type: cell-based, HCT-116; method in brief: as §2
Aurora kinase A [11] = target: Aurora kinase A (Homo sapiens, UniProt O14965, L215R); assay: Inhibition of autophosphorylation of aurora-A L215R mutant at T288 in human HCT116 cells after 2 hrs; assay type: cell-based, HCT-116; method in brief: as §2
[12] = Metabolic stability in CD1 mouse liver microsomes at 10 uM after 30 mins; assay type: ADME, Microsome; conditions: read-out: Stability
Method in brief: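 Compound at 10 μM incubated with male CD1 mouse liver microsomes (1 mg/mL protein) plus NADPH 1 mM, UDPGA 2.5 mM and MgCl2 3 mM in 10 mM PBS at 37 °C, for 0 and 30 min. Controls omit cofactors. Percent remaining measured by LC/MS.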

Mus musculus = assay: Oral bioavailability in Balb/C mouse at 5 mg/kg; assay type: ADME, organism-based; conditions: in vivo
Method in brief: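 Female Balb/C mice given 5 mg/kg po or iv in 10% DMSO/5% Tween 20 in saline. Terminal cardiac-puncture plasma taken at 5, 15, 30 min and 1, 2, 4, 6, 24 h. Methanol precipitation with olomoucine internal standard. Analysis by LC/MS (ESI+ MRM).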

Aurora kinase A [13] = target: Aurora kinase A (Homo sapiens, UniProt O14965, T217E); assay: Inhibition of autophosphorylation of aurora-A T217E mutant at T288 in human HCT116 cells after 2 hrs; assay type: cell-based, HCT-116; method in brief: as §2
Aurora kinase B [14] = target: T1, Aurora kinase B; assay: Inhibition of N-terminal Myc tagged aurora-B-mediated histone H3 phosphorylation at S10 in human HCT116 cells after 2 hrs; assay type: cell-based, HCT-116; method in brief: as §2
Aurora kinase A [15] = target: T2, Aurora kinase A; assay: Inhibition of autophosphorylation of N-terminal Myc tagged aurora-A at T288 in human HCT116 cells after 2 hrs; assay type: cell-based, HCT-116; method in brief: as §1
Aurora kinase B [16] = target: T1, Aurora kinase B; assay: Inhibition of N-terminal Myc tagged aurora-B (unknown origin)-mediated histone H3 phosphorylation at S10 after 2 hrs; method in brief: as §1
Homo sapiens = organism: Homo sapiens; assay: Selectivity ratio of IC50 for aurora-B (unknown origin)-mediated histone H3 phosphorylation at S10 to IC50 for autophosphorylation of N-terminal Myc tagged aurora-A at T288 (unknown origin); method in brief: as §1
Aurora kinase A [17] = target: T2, Aurora kinase A; assay: Inhibition of autophosphorylation of N-terminal Myc tagged aurora-A at T288 (unknown origin) after 2 hrs; method in brief: as §1

T1 sequence (Q96GD4 whole entry): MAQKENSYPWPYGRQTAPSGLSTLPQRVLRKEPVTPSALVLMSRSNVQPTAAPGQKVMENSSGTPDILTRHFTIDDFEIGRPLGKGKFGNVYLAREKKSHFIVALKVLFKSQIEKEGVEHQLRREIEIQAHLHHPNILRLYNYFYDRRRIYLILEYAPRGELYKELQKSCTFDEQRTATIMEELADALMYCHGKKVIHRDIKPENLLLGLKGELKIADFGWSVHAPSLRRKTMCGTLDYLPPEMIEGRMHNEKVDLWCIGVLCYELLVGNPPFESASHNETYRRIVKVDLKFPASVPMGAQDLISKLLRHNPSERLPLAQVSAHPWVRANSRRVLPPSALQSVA
Chain of Vascular endothelial growth factor receptor 1 (Homo sapiens) (P17948 whole entry): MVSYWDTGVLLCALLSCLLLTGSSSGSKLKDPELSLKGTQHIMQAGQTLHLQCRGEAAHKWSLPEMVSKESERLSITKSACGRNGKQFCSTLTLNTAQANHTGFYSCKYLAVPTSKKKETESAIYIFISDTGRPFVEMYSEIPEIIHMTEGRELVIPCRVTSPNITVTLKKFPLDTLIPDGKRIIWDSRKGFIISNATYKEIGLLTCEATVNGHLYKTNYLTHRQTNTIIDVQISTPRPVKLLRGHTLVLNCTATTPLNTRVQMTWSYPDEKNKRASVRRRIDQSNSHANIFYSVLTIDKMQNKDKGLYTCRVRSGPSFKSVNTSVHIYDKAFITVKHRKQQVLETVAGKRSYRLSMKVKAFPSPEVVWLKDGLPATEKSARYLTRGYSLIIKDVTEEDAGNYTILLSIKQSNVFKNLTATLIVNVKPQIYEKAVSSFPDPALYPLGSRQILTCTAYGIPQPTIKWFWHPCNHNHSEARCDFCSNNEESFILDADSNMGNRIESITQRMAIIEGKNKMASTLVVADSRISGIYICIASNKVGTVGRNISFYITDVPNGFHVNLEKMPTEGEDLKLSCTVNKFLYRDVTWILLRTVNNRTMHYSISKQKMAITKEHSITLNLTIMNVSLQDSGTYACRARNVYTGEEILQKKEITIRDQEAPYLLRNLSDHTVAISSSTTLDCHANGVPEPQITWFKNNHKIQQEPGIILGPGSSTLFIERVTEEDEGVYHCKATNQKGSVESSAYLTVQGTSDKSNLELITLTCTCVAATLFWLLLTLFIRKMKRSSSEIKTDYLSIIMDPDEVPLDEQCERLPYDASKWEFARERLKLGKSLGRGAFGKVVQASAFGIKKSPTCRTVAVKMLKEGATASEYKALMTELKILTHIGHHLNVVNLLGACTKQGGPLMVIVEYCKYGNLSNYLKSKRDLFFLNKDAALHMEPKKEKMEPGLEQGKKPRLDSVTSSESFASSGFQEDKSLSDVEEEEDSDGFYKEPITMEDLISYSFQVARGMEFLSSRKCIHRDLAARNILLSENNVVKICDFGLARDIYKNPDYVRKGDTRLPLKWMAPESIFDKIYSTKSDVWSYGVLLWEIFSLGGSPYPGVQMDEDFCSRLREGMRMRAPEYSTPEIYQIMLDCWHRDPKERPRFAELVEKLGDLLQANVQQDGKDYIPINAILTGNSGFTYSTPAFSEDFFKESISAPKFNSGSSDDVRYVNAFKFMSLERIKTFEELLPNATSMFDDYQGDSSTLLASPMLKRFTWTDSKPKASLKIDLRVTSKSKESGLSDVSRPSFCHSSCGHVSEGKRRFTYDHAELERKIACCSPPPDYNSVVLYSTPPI
Chain of Aurora kinase A (Homo sapiens, UniProt O14965, T217E) (O14965 whole entry I57V/T217E): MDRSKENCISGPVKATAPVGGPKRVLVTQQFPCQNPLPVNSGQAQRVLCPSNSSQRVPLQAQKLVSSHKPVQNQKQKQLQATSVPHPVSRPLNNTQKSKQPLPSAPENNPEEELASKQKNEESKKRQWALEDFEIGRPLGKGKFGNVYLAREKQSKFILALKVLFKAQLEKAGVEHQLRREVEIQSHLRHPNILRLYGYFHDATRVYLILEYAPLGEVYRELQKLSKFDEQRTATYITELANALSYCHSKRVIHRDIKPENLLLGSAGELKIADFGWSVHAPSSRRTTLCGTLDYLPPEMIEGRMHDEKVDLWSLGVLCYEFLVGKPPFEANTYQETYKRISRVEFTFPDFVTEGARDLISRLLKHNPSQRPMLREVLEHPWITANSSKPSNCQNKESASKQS
Chain of Aurora kinase A (Homo sapiens, UniProt O14965, R220K) (O14965 whole entry I57V/R220K): as the sequence (O14965 whole entry I57V/T217E) above, with E217T, R220K counted along it
Chain of Aurora kinase A (Homo sapiens, UniProt O14965, L215R) (O14965 whole entry I57V/L215R): as the sequence (O14965 whole entry I57V/T217E) above, with L215R, E217T counted along it

| Compound | IC50 (Aurora kinase B [1]) [nM] | IC50 (Aurora kinase A [2]) [nM] | further results |
| --- | --- | --- | --- |
| Cc1nn(C)cc1-c1nc2c(Oc3ccc(C(=O)NCc4ccccc4)cc3)c(Cl)cnc2[nH]1 | 3910 | 204 | – |
| Cc1nn(C)cc1-c1nc2ncc(Cl)c(Oc3ccc(C(=O)Nc4ccncc4)cc3)c2[nH]1 | 3450 | 190 | IC50 (Aurora kinase A [3]): 580 nM; IC50 (Aurora kinase B [4]): 19700 nM |
| COc1ccc(-c2[nH]c3ncc(Cl)cc3c2-c2cccc(CNC(C)=O)c2)cc1 | 1090 | 743 | – |
| Cc1nn(C)cc1-c1nc2c(Oc3ccc(C(=O)NC4CCC4)cc3)c(Cl)cnc2[nH]1 | – | – | inhibition [5]: > 80%; inhibition [6]: Active; inhibition (Aurora kinase B [7]): Active; Ratio IC50 (HeLa): 346 |
| Cc1nn(C)cc1-c1nc2ncc(Cl)c(Oc3ccc(C(=O)NC4CCC4)cc3)c2[nH]1 | 3050 | 15 | remaining at 0.5 h, 10 µM [8]: 22%; IC50 (Aurora kinase A [9]): 42 nM; IC50 (Aurora kinase A [3]): 70 nM; IC50 (Aurora kinase A [10]): 36 nM; IC50 (Aurora kinase A [11]): 43 nM; remaining at 0.5 h, 10 µM [12]: 28%; IC50 (Aurora kinase B [4]): 24200 nM; F (Mus musculus): 14%; IC50 (Aurora kinase A [13]): 2290 nM |
| Cn1cc(-c2[nH]c3ncc(Cl)cc3c2-c2cccc(CNS(C)(=O)=O)c2)cn1 | 441 | 211 | – |
| Cc1nn(C)cc1-c1nc2c(Oc3ccc(C(=O)Nc4ccccc4)cc3)ccnc2[nH]1 | – | 618 | – |
| Cc1nn(C)cc1-c1nc2c(N(C)Cc3ccccc3)c(Cl)cnc2[nH]1 | 169 | 255 | – |
| O=C(Nc1ccccc1)c1ccc(Oc2c(Cl)cnc3nc[nH]c23)cc1 | – | 25800 | – |
| Cc1nn(C)cc1-c1nc2ncc(Cl)c(Oc3ccc(C(=O)N4CCCC4)cc3)c2[nH]1 | 1820 | 45 | – |
| Cc1nn(C)cc1-c1nc2c(Oc3ccc(C(=O)Nc4cccnc4)cc3)c(Cl)cnc2[nH]1 | 1680 | 58 | IC50 (Aurora kinase A [3]): 280 nM; IC50 (Aurora kinase B [4]): 19700 nM; Ratio IC50 (HeLa): 70 |
| Cc1nn(C)cc1-c1nc2c(N3CCC[C@H](CNS(C)(=O)=O)C3)c(Cl)cnc2[nH]1 | 8 | 5 | – |
| Cc1cc(NC(=O)c2ccc(Oc3c(Cl)cnc4nc(-c5cn(C)nc5C)[nH]c34)cc2)on1 | 693 | 71 | IC50 (Aurora kinase B [14]): 4930 nM; IC50 (Aurora kinase A [15]): 95 nM |
| Cc1nn(C)cc1-c1nc2c(Oc3ccc(C(=O)Nc4ccncc4)cc3)c(Cl)cnc2[nH]1 | – | – | Ratio IC50 (HeLa): 34 |
| CC(=O)N[C@@H]1CCN(c2c(Cl)cnc3[nH]c(-c4cn(C)nc4C)nc23)C1 | 2 | 4 | – |
| Cc1nn(C)cc1-c1nc2c(Nc3ccc(C(=O)Nc4ccccc4)cc3)c(Cl)cnc2[nH]1 | 4120 | 75 | IC50 (Aurora kinase B [16]): 18600 nM; Ratio IC50 (Homo sapiens): 58; IC50 (Aurora kinase A [17]): 320 nM |
| Cc1nn(C)cc1-c1nc2ncc(Cl)c(N3CCC[C@@H](CNS(C)(=O)=O)C3)c2[nH]1 | 17 | 7 | – |
| CC(=O)NCc1cccc(-c2c(-c3cnn(C)c3)[nH]c3ncc(Cl)cc23)c1 | 97 | 118 | – |
| Cc1nn(C)cc1-c1nc2c(N3CCC[C@H](CN(C)S(C)(=O)=O)C3)c(Cl)cnc2[nH]1 | 9 | 5 | – |
| COc1ccc(-c2[nH]c3ncc(Cl)cc3c2-c2cccc(CNS(C)(=O)=O)c2)cc1 | 7100 | 1940 | – |
| CC(=O)NC[C@@H]1CCN(c2c(Cl)cnc3nc(-c4cn(C)nc4C)[nH]c23)C1 | 7 | 9 | – |
| CC(=O)N[C@H]1CCN(c2c(Cl)cnc3[nH]c(-c4cn(C)nc4C)nc23)C1 | 80 | 270 | – |
